According to ChEMBL document CHEMBL1944580, “Synthesis of novel sulfonamide-1,2,4-triazoles, 1,3,4-thiadiazoles and 1,3,4-oxadiazoles, as potential antibacterial and antifungal agents. Biological evaluation and conformational analysis studies” (2012):
≈ marks a conversion by molar mass, not a printed value.

Experiments:
Staphylococcus aureus [1] = experiment: Antibacterial activity against Staphylococcus aureus ATCC 6538 after 24 hrs by micro dilution method; format: functional; conditions: ATCC 6538, 24 h
How it was run: (§1)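 Microdilution MIC in 96-well plates. Bacterial suspensions adjusted in sterile saline to 1.0 × 10^5 CFU/ml, giving 1.0 × 10^4 cfu per well in LB broth. Compounds tested at up to 1 mg/ml. Plates incubated 24 h. MIC taken as the lowest concentration with no visible growth under a binocular microscope. OD at 655 nm was also read against a blank and the positive control. Streptomycin and ampicillin were the positive controls.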

Bacillus cereus [2] = experiment: Antibacterial activity against Bacillus cereus clinical isolate after 24 hrs by micro dilution method; format: functional; how it was run: as §1
Micrococcus flavus [3] = experiment: Antibacterial activity against Micrococcus flavus ATCC 10240 after 24 hrs by micro dilution method; format: functional; conditions: ATCC 10240, 24 h; how it was run: as §1
Listeria monocytogenes [4] = experiment: Antibacterial activity against Listeria monocytogenes NCTC 7973 after 24 hrs by micro dilution method; format: functional; conditions: NCTC 7973, 24 h; how it was run: as §1
Pseudomonas aeruginosa [5] = experiment: Antibacterial activity against Pseudomonas aeruginosa ATCC 27853 after 24 hrs by micro dilution method; format: functional; conditions: ATCC 27853, 24 h; how it was run: as §1
Enterobacter cloacae [6] = experiment: Antibacterial activity against Enterobacter cloacae human isolate after 24 hrs by micro dilution method; format: functional; how it was run: as §1
Salmonella typhimurium [7] = experiment: Antibacterial activity against Salmonella Typhimurium ATCC 13311 after 24 hrs by micro dilution method; format: functional, Salmonella enterica subsp. enterica serovar Typhimurium; conditions: Salmonella enterica, ATCC 13311, 24 h; how it was run: as §1
Escherichia coli [8] = experiment: Antibacterial activity against Escherichia coli ATCC 35210 after 24 hrs by micro dilution method; format: functional; conditions: ATCC 35210, 24 h; how it was run: as §1
Staphylococcus aureus [9] = experiment: Antibacterial activity against Staphylococcus aureus ATCC 6538 treated for 24 hrs followed by sub-cultivated for 72 hrs by micro dilution method; format: functional
How it was run: (§2)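 2 µl from each well was serially subcultured into 100 µl fresh broth per well and incubated a further 72 h. MBC is the lowest concentration with no visible growth, taken as 99.5% killing of the original inoculum. Streptomycin and ampicillin were the positive controls.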

Bacillus cereus [10] = experiment: Antibacterial activity against Bacillus cereus clinical isolate treated for 24 hrs followed by sub-cultivated for 72 hrs by micro dilution method; format: functional; how it was run: as §2
Micrococcus flavus [11] = experiment: Antibacterial activity against Micrococcus flavus ATCC 10240 treated for 24 hrs followed by sub-cultivated for 72 hrs by micro dilution method; format: functional; how it was run: as §2
Listeria monocytogenes [12] = experiment: Antibacterial activity against Listeria monocytogenes NCTC 7973 treated for 24 hrs followed by sub-cultivated for 72 hrs by micro dilution method; format: functional; how it was run: as §2
Pseudomonas aeruginosa [13] = experiment: Antibacterial activity against Pseudomonas aeruginosa ATCC 27853 treated for 24 hrs followed by sub-cultivated for 72 hrs by micro dilution method; format: functional; how it was run: as §2
Enterobacter cloacae [14] = experiment: Antibacterial activity against Enterobacter cloacae human isolate treated for 24 hrs followed by sub-cultivated for 72 hrs by micro dilution method; format: functional; how it was run: as §2
Salmonella typhimurium [15] = experiment: Antibacterial activity against Salmonella Typhimurium ATCC 13311 treated for 24 hrs followed by sub-cultivated for 72 hrs by micro dilution method; format: functional, Salmonella enterica subsp. enterica serovar Typhimurium; conditions: Salmonella enterica; how it was run: as §2
Escherichia coli [16] = experiment: Antibacterial activity against Escherichia coli ATCC 35210 treated for 24 hrs followed by sub-cultivated for 72 hrs by micro dilution method; format: functional; how it was run: as §2
Talaromyces funiculosus [17] = experiment: Antifungal activity against Penicillium funiculosum ATCC 36839 after 72 hrs by serial dilution method; format: functional; conditions: ATCC 36839, 72 h
How it was run: (§3)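 Modified microdilution MIC. Spores were washed from malt agar cultures with sterile 0.85% saline containing 0.1% Tween 80 and adjusted to about 1.0 × 10^5 per 100 µl well in malt broth. Compounds were dissolved in DMSO (1 mg/ml). Plates incubated 72 h at 28 °C. MIC is the lowest concentration with no visible growth under a binocular microscope. Bifonazole and ketoconazole were the references.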

Penicillium ochrochloron [18] = experiment: Antifungal activity against Penicillium ochrochloron ATCC 9112 after 72 hrs by serial dilution method; format: functional; conditions: ATCC 9112, 72 h; how it was run: as §3
Trichoderma viride [19] = experiment: Antifungal activity against Trichoderma viride IAM 5061 after 72 hrs by serial dilution method; format: functional; conditions: IAM 5061, 72 h; how it was run: as §3
Aspergillus fumigatus [20] = experiment: Antifungal activity against Aspergillus fumigatus human isolate after 72 hrs by serial dilution method; format: functional; how it was run: as §3
Aspergillus niger [21] = experiment: Antifungal activity against Aspergillus niger ATCC 6275 after 72 hrs by serial dilution method; format: functional; conditions: ATCC 6275, 72 h; how it was run: as §3
Aspergillus flavus [22] = experiment: Antifungal activity against Aspergillus flavus ATCC 9643 after 72 hrs by serial dilution method; format: functional; conditions: ATCC 9643, 72 h; how it was run: as §3
Aspergillus versicolor [23] = experiment: Antifungal activity against Aspergillus versicolor ATCC 11730 after 72 hrs by serial dilution method; format: functional; conditions: ATCC 11730, 72 h; how it was run: as §3
Fulvia fulva [24] = experiment: Antifungal activity against Fulvia fulva after 72 hrs by serial dilution method; format: functional; how it was run: as §3
Talaromyces funiculosus [25] = experiment: Antifungal activity against Penicillium funiculosum ATCC 36839 treated for 72 hrs followed by sub-cultivated for 5 days by serial dilution method; format: functional
How it was run: (§4)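 MFC obtained after the 72 h, 28 °C malt-broth microdilution (spore inoculum about 1.0 × 10^5 per well, compounds from 1 mg/ml DMSO). 2 µl was serially subcultured into 100 µl broth per well and incubated a further 5 days at 28 °C. MFC is the lowest concentration with no visible growth, taken as 99.5% killing of the original inoculum.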

Penicillium ochrochloron [26] = experiment: Antifungal activity against Penicillium ochrochloron ATCC 9112 treated for 72 hrs followed by sub-cultivated for 5 days by serial dilution method; format: functional; how it was run: as §4
Trichoderma viride [27] = experiment: Antifungal activity against Trichoderma viride IAM 5061 treated for 72 hrs followed by sub-cultivated for 5 days by serial dilution method; format: functional; how it was run: as §4
Aspergillus fumigatus [28] = experiment: Antifungal activity against Aspergillus fumigatus human isolate treated for 72 hrs followed by sub-cultivated for 5 days by serial dilution method; format: functional; how it was run: as §4
Aspergillus niger [29] = experiment: Antifungal activity against Aspergillus niger ATCC 6275 treated for 72 hrs followed by sub-cultivated for 5 days by serial dilution method; format: functional; how it was run: as §4
Aspergillus flavus [30] = experiment: Antifungal activity against Aspergillus flavus ATCC 9643 treated for 72 hrs followed by sub-cultivated for 5 days by serial dilution method; format: functional; how it was run: as §4
Aspergillus versicolor [31] = experiment: Antifungal activity against Aspergillus versicolor ATCC 11730 treated for 72 hrs followed by sub-cultivated for 5 days by serial dilution method; format: functional; how it was run: as §4
Fulvia fulva [32] = experiment: Antifungal activity against Fulvia fulva treated for 72 hrs followed by sub-cultivated for 5 days by serial dilution method; format: functional; how it was run: as §4

Structure (SMILES) | MIC (Staphylococcus aureus [1]) [µM] | MIC (Bacillus cereus [2]) [µM] | MIC (Micrococcus flavus [3]) [µM] | MIC (Listeria monocytogenes [4]) [µM] | MIC (Pseudomonas aeruginosa [5]) [µM] | MIC (Enterobacter cloacae [6]) [µM] | MIC (Salmonella typhimurium [7]) [µM] | MIC (Escherichia coli [8]) [µM] | MBC (Staphylococcus aureus [9]) [µM] | MBC (Bacillus cereus [10]) [µM] | MBC (Micrococcus flavus [11]) [µM] | MBC (Listeria monocytogenes [12]) [µM] | MBC (Pseudomonas aeruginosa [13]) [µM] | MBC (Enterobacter cloacae [14]) [µM] | MBC (Salmonella typhimurium [15]) [µM] | MBC (Escherichia coli [16]) [µM] | MIC (Talaromyces funiculosus [17]) [µM] | MIC (Penicillium ochrochloron [18]) [µM] | MIC (Trichoderma viride [19]) [µM] | MIC (Aspergillus fumigatus [20]) [µM] | also measured
CCNc1nnc(Cc2cc(OC)c(OC)cc2S(=O)(=O)N(C)C)o1 | 140 (≈ 51.9 µg/mL) | 140 (≈ 51.9 µg/mL) | 270 (≈ 100 µg/mL) | 270 (≈ 100 µg/mL) | 270 (≈ 100 µg/mL) | 670 (≈ 248 µg/mL) | 140 (≈ 51.9 µg/mL) | 140 (≈ 51.9 µg/mL) | 270 (≈ 100 µg/mL) | 270 (≈ 100 µg/mL) | 540 (≈ 200 µg/mL) | 540 (≈ 200 µg/mL) | 540 (≈ 200 µg/mL) | 670 (≈ 248 µg/mL) | 270 (≈ 100 µg/mL) | 270 (≈ 100 µg/mL) | 140 (≈ 51.9 µg/mL) | 140 (≈ 51.9 µg/mL) | 30 (≈ 11.1 µg/mL) | 270 (≈ 100 µg/mL) | MIC (Aspergillus niger [21]): 140 µM (≈ 51.9 µg/mL); MIC (Aspergillus flavus [22]): 140 µM (≈ 51.9 µg/mL); MIC (Aspergillus versicolor [23]): 140 µM (≈ 51.9 µg/mL); MIC (Fulvia fulva [24]): 270 µM (≈ 100 µg/mL); MFC (Talaromyces funiculosus [25]): 270 µM (≈ 100 µg/mL); MFC (Penicillium ochrochloron [26]): 270 µM (≈ 100 µg/mL); MFC (Trichoderma viride [27]): 30 µM (≈ 11.1 µg/mL); MFC (Aspergillus fumigatus [28]): 270 µM (≈ 100 µg/mL); MFC (Aspergillus niger [29]): 140 µM (≈ 51.9 µg/mL); MFC (Aspergillus flavus [30]): 400 µM (≈ 148 µg/mL); MFC (Aspergillus versicolor [31]): 400 µM (≈ 148 µg/mL); MFC (Fulvia fulva [32]): 270 µM (≈ 100 µg/mL)
CCCNc1nnc(Cc2cc(OC)c(OC)cc2S(=O)(=O)N(C)C)o1 | 260 (≈ 100 µg/mL) | 260 (≈ 100 µg/mL) | 130 (≈ 50 µg/mL) | 130 (≈ 50 µg/mL) | 260 (≈ 100 µg/mL) | 630 (≈ 242 µg/mL) | 130 (≈ 50 µg/mL) | 630 (≈ 242 µg/mL) | 260 (≈ 100 µg/mL) | 260 (≈ 100 µg/mL) | 260 (≈ 100 µg/mL) | 260 (≈ 100 µg/mL) | 260 (≈ 100 µg/mL) | 750 (≈ 288 µg/mL) | 260 (≈ 100 µg/mL) | 630 (≈ 242 µg/mL) | 260 (≈ 100 µg/mL) | 130 (≈ 50 µg/mL) | 70 (≈ 26.9 µg/mL) | 130 (≈ 50 µg/mL) | MIC (Aspergillus niger [21]): 130 µM (≈ 50 µg/mL); MIC (Aspergillus flavus [22]): 130 µM (≈ 50 µg/mL); MIC (Aspergillus versicolor [23]): 260 µM (≈ 100 µg/mL); MIC (Fulvia fulva [24]): 130 µM (≈ 50 µg/mL); MFC (Talaromyces funiculosus [25]): 780 µM (≈ 300 µg/mL); MFC (Penicillium ochrochloron [26]): 260 µM (≈ 100 µg/mL); MFC (Trichoderma viride [27]): 130 µM (≈ 50 µg/mL); MFC (Aspergillus fumigatus [28]): 260 µM (≈ 100 µg/mL); MFC (Aspergillus niger [29]): 390 µM (≈ 150 µg/mL); MFC (Aspergillus flavus [30]): 390 µM (≈ 150 µg/mL); MFC (Aspergillus versicolor [31]): 390 µM (≈ 150 µg/mL); MFC (Fulvia fulva [32]): 260 µM (≈ 100 µg/mL)
